Results from different studies.
Lines come from different studies, so protocols differ.
Target: Serine/threonine-protein kinase pim-1 (PIM1, Homo sapiens, UniProt P11309)

FC(F)(F)Oc1cccc(-c2cnc3ccc(-c4ccncc4)nn23)c1  activity vs control (enzyme activity, inhibitor, radiometric; 1 µM): 59%
Nc1ncnc2occ(-c3ccc(NC(=O)Nc4cc(C(F)(F)F)ccc4F)cc3)c12  remaining signal (cell-free assay, inhibitor; 20 µM): 55%
N#Cc1ccc(Nc2ccc3[nH]c(=O)[nH]c3c2)c(Cl)c1  remaining binding (cell-free assay, competition with immobilised ligand; 1 µM): 90%
O=C1Nc2ccc(Cl)cc2C1=Cc1cc(Cl)c(O)c(Cl)c1  remaining signal (cell-free assay; 0.5 µM): 19.4%
COc1cc2ncnc(Nc3ccc(Oc4ccccc4)cc3C)c2cc1OC  inhibition (enzyme activity, inhibitor; 1 µM): -4%
CSc1cccnc1N1CCN(Cc2nc3ccccc3[nH]2)CC1  remaining binding (cell-free assay, competition with immobilised ligand; 1 µM): 100%
CN(C)C1CCN(CC#Cc2nn(C3CCCC3)c3nc(NCc4ccccc4)ncc23)C1 (stereo not drawn)  inhibition (enzyme activity, inhibitor, FRET; 1 µM): 2%
O=C(N[C@H]1CCCCC/C=C\C2C[C@@]2(C(=O)O)NC(=O)[C@@H]2C[C@@H](Oc3ccncc3)CN2C1=O)OC1CCCC1 (stereo partly drawn)  remaining binding (binding, competition with immobilised ligand; 1 µM): 100%
Cn1c2c(c3ccc(Cl)c(Cl)c31)C(C#N)C1(CCNCC1)NC2=O (racemic)  ΔTm (thermal stability, DSF; 10 µM): > 8 °C
Nc1c(C(=O)NCc2ccc(C(=O)NCCCC3CCCCC3)cc2)cnn1-c1ccccc1  remaining binding (cell-free assay, competition with immobilised ligand; 0.1 µM): 93%
Cc1cnc(NC2CCOCC2)nc1-n1cnc(C(=O)NC(CN)c2cc(F)cc(Cl)c2)c1 (stereo not drawn)  remaining activity (enzyme activity, inhibitor, radiometric; 1 µM): 90%
O=C(CSc1nc2nccnc2c(=O)n1CCc1ccccc1)Nc1nccs1  inhibition (enzyme activity, inhibitor; 10 µM): 5%
O=C1NC(=O)c2cc(Nc3ccc(F)cc3)c(Nc3ccc(F)cc3)cc21  remaining signal (cell-free assay; 0.5 µM): 81.8%
O=C(NCCCC1CCCCC1)c1ccc(CNC(=O)c2cnn(-c3ccccc3)c2C(F)(F)F)cc1  remaining binding (cell-free assay, competition with immobilised ligand; 0.1 µM): 100%
Nc1nc(NC2CCCCC2)sc1C(=O)c1ccccc1  remaining activity (enzyme activity, inhibitor; 10 µM): 94%
CCCOc1ccc(OC)c(F)c1C(=O)c1ccc(C(=O)N[C@@H]2CNC[C@H]2NC(=O)c2ccc3[nH]ncc3c2)cc1  remaining activity (enzyme activity, inhibitor; 10 µM): 40%
Cc1ncc([N+](=O)[O-])n1C(=NO)c1ccccc1C(F)(F)F  inhibition (enzyme activity, inhibitor; 10 µM): 8.92%
CCCS(=O)(=O)Nc1ccc(F)c(C(=O)c2c[nH]c3ncc(-c4ccc(Cl)cc4)cc23)c1F  inhibition (enzyme activity, inhibitor; 1 µM): < 10%
Cn1cc(Cl)c2c(Oc3c(F)cc(Nc4cc(Cl)nc(N)n4)cc3F)ccnc21  remaining binding (cell-free assay, competition with immobilised ligand; 0.1 µM): 100%
Cn1c(=O)n(-c2ccc(C(C)(C)C#N)cc2)c2c3cc(-c4cnc5ccccc5c4)ccc3ncc21  remaining activity (enzyme activity, inhibitor; 10 µM): 92%
O=C(Nc1cccnn1)N1CC(C/C=C/c2cncc(Oc3ccc(C(F)(F)F)cn3)n2)C1  remaining binding (cell-free assay, competition with immobilised ligand; 1 µM): 91%
Oc1cccc(-c2nc(N3CCOCC3)c3oc4ncccc4c3n2)c1  remaining activity (enzyme activity, inhibitor; 10 µM): 72%
Cc1sc(C(=O)NC2COC2)cc1-n1cc(NC(=O)Nc2c(F)cccc2Cl)cn1  remaining activity (enzyme activity, inhibitor; 10 µM): 95.1%
CC(C)(C)c1nc(-c2cccc(NS(=O)(=O)c3c(F)cccc3F)c2F)c(-c2ccnc(N)n2)s1  remaining activity (enzyme activity, inhibitor, radiometric; 1 µM): 109%
Cc1ccc(Nc2nccc(N(C)c3ccc4c(C)n(C)nc4c3)n2)cc1S(N)(=O)=O  inhibition (enzyme activity, inhibitor; 0.3 µM): -1%
N#CCCc1ccc2c(c1)-c1[nH]c3ccc([N+](=O)[O-])cc3c1CC(=O)N2  remaining signal (cell-free assay; 0.5 µM): 93.6%
Cc1cc(NC(=O)c2cccc3cc(-c4cccc5[nH]nc(N)c45)ccc23)ccc1F  activity vs control (enzyme activity, inhibitor; 0.1 µM): 108%
O=C(N1CCS(=O)(=O)CC1)N1C[C@H](c2ccc(OC(F)(F)F)cc2)C[C@H](c2nc(C3CC3)no2)C1  remaining binding (cell-free assay, competition with immobilised ligand; 1 µM): 100%
COc1cc(Nc2c(C#N)cnc3cc(OCCCN4CCN(C)CC4)c(OC)cc23)c(Cl)cc1Cl  remaining signal (cell-free assay; 0.5 µM): 99.2%
COc1cc(Nc2cnc(C#N)c(O[C@H](C)CN(C)C)n2)ncc1-c1cnn(C)c1  remaining activity (enzyme activity, inhibitor, radiometric; 10 µM): 22%
CNC(=O)c1cc(Oc2ccc(NC(=O)Nc3ccc(Cl)c(C(F)(F)F)c3)cc2)ccn1  inhibition (enzyme activity, inhibitor; 10 µM): 5%
CN1CC(Oc2cnc(C#N)cc2-c2ccn3nc(NC(=O)C4CC4)cc3c2)C1  inhibition (enzyme activity, inhibitor; 1 µM): -7%
CNc1cccc2cc(C(=O)Nc3ccc(C(=O)O)cc3)c(=O)[nH]c12  inhibition (enzyme activity, inhibitor; 10 µM): 2.6%
